Series [1] deals with Hepatocyte growth factor receptor (Homo sapiens) (UniProt P08581). Kind of series: Induction of c-MET degradation in human MDA-MB-231 cells assessed as reduction in c-Met expression incubated for 48 hrs by immunoblot analysis. The format is cell-based. In short, it runs like this: (§1)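 After 48 h treatment, cells were scraped and lysed in 1% SDS, 50 mM Tris-HCl pH 8.0, 10 mM EDTA with protease and phosphatase inhibitors. Lysates sonicated, protein measured by BCA, equal amounts run on SDS-PAGE and blotted to nitrocellulose. Primary antibodies (EGFR, c-Met, S473-Akt, Akt, GAPDH) used at 1:1000 overnight at 4 °C, HRP secondaries at 1:5000, ECL detection.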
Sequence of Hepatocyte growth factor receptor (Homo sapiens) (P08581 whole entry): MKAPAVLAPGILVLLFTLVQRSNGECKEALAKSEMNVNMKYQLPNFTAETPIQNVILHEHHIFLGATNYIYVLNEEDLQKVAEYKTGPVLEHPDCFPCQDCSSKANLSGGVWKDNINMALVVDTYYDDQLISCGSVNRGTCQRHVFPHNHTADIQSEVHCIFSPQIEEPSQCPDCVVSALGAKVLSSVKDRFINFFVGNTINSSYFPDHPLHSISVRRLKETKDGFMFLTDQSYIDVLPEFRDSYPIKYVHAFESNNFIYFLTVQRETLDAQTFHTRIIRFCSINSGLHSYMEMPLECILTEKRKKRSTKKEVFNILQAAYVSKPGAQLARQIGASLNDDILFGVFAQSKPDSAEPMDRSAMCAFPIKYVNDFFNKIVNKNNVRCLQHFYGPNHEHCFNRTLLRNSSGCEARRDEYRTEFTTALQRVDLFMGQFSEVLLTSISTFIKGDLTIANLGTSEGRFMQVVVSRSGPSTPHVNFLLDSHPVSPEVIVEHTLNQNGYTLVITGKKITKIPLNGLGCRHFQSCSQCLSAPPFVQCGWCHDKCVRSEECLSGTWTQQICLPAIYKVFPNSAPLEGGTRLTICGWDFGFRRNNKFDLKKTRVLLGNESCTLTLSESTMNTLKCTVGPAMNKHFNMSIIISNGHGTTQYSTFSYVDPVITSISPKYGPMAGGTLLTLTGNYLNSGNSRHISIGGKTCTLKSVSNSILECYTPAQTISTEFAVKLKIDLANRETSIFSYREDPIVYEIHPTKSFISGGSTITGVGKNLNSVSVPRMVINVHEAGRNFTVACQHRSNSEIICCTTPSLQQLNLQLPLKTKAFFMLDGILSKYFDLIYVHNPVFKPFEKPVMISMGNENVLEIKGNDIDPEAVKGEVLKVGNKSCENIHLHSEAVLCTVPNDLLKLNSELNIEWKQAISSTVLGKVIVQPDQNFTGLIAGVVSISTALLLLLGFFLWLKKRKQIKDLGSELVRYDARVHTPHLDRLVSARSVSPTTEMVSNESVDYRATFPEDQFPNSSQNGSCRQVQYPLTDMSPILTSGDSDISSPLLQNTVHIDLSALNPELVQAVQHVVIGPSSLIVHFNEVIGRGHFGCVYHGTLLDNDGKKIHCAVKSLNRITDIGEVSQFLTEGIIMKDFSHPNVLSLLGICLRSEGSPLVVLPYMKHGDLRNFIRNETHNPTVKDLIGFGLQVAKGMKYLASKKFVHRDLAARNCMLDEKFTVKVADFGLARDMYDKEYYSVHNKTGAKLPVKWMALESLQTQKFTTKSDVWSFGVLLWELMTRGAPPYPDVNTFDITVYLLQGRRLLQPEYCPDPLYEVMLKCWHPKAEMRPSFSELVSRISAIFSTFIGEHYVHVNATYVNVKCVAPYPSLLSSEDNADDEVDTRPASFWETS

The nature of series [2]: Toxicity in athymic Nude-Foxn1nu BALB/c mouse xenografted with human NCI-H1975 cells harbouring EGFR L858R/T790M double mutant assessed as body weight loss at 50 to 150 mg/kg, po administered once daily via gavage for 20 days measured twice a week. The format is organism-based. As to conditions: in vivo, 480 h. In short, it runs like this:
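Female Balb/c nude mice, 5 weeks old, injected subcutaneously in the right flank with 10^6 H1975 cells in 0.1 ml. Randomized at about 50 mm3, n = 8 per group. Gavaged once daily for 20 days with vehicle (10% DMSO/0.1% Tween 80/0.5% methylcellulose in sterile water) or 50 or 150 mg/kg. Calipers, V = width² × length × 0.52; volume and body weight twice weekly; Student's t-test.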
(Xenograft models place foreign cells or tissue in a host animal.)

In series [3] the test system is NCI-H1975. Kind of series: Antitumor activity against human NCI-H1975 cells harbouring EGFR L858R/T790M double mutant xenografted in athymic Nude-Foxn1nu BALB/c mouse assessed as tumor growth inhibition at 50 mg/kg, po administered once daily via gavage for 20 days in presence of gefitinib measured twice a week by caliper method relative to control. The format is functional. As to conditions: 480 h, read-out: TGI. In short, it runs like this: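 H1975 subcutaneous xenografts in female nude mice, randomized at about 50 mm3, n = 8 per group. Four arms gavaged once daily for 20 days: vehicle, gefitinib 50 mg/kg, test agent 50 mg/kg, or both at 50 mg/kg each. Tumor volume by calipers (width² × length × 0.52), measured twice weekly.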

The subject of series [4] is Epidermal growth factor receptor (Homo sapiens), P00533 [UNDEFINED MUTATION]. Kind of series: Induction of EGFR E746-A750 deletion/T790M mutant degradation in human CL68 cells assessed as Akt phosphorylation at 0.4 to 0.8 uM incubated for 48 hrs by Western blot analysis. The format is cell-based. An outline of the steps: as §1
For orientation: In western blotting, separated proteins are transferred to a membrane and probed.

The test system of series [5] is PC-9. Kind of series: Antiproliferative activity against human PC9 cells harbouring EGFR delE746-A750 mutant assessed as reduction in cell viability incubated for 48 hrs by MTT assay. The format is functional, cell-based. The following applies: PC-9, 48 h. An outline of the steps: (§2)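 Cells seeded at 5000 per well in 10% FBS and left overnight, then exposed to agent or DMSO in 5% FBS for 48 h. MTT added for 1 h, dye dissolved in DMSO, absorbance read at 570 nm. Viability given as percent of vehicle control. At least three independent experiments, means ± SD.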
On the technique in general: Tetrazolium assays rely on reduction of a dye to a coloured formazan, in cell work by metabolically active cells.

Series [6] can be described thus: Antiproliferative activity against human CL68 cells harbouring EGFR delE746-A750/T790M mutant assessed as reduction in cell viability incubated for 48 hrs by MTT assay. The format is functional, cell-based. In short, it runs like this:
as §2

The target in series [7] is Epidermal growth factor receptor (Homo sapiens) (UniProt P00533). Kind of series: Effect on EGFR degradation in wild type human A549 cells assessed as reduction in EGFR mRNA expression at 0.2 to 0.6 uM incubated for 48 hrs by RT-PCR analysis. The format is cell-based. In short, it runs like this: (§3)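 Total RNA extracted with TRIzol from H1975 and A549 cells treated at 0.2–0.6 µM. EGFR and c-Met mRNA assessed by RT-PCR.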

The test system of series [8] is NCI-H1975. Kind of series: Cell cycle arrest in human NCI-H1975 cells harbouring EGFR L858R/T790M double mutant assessed as increase in cells accumulation at G2/M phase at 0.2 to 0.6 uM incubated for 48 hrs by propidium iodide based flow cytometry. The format is functional. In short, it runs like this:
(§4)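 Cells plated at 3 × 10^5 per 6-cm dish and left overnight, then treated for 24 h and 48 h. Pellets fixed in 70% ethanol and stained with 40 µg/ml propidium iodide plus 20 µg/ml RNase A, 30 min on ice in the dark. DNA content read on a FACSCalibur flow cytometer.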

The test system of series [9] is Epidermal growth factor receptor (Homo sapiens), P00533 [G719A,T790M]. Kind of series: Induction of EGFR G719A/T790M mutant degradation in human CL97 cells assessed as reduction in EGFR expression at 0.2 to 0.6 uM incubated for 48 hrs by Western blot analysis. The format is cell-based. In short, it runs like this: as §1
Series [10] relates to NCI-H1975. Kind of series: Antiproliferative activity against human NCI-H1975 cells harbouring EGFR L858R/T790M double mutant assessed as reduction in cell viability incubated for 48 hrs by MTT assay. The format is functional, cell-based. As to conditions: NCI-H1975, 48 h. An outline of the steps:
as §2

For series [11], the system named is PC-9. Kind of series: Cell cycle arrest in human PC9 cells harbouring EGFR delE746-A750 […] assessed as increase in cells accumulation at G2/M phase at 0.4 to 0.8 uM incubated for 48 hrs by propidium iodide based flow cytometry. The format is functional. In short, it runs like this: as §4
The next series deals with CL97. Kind of series: Antiproliferative activity against human CL97 cells harbouring EGFR G719A/T790M mutant assessed as reduction in cell viability incubated for 48 hrs by MTT assay. The format is functional, cell-based. As to conditions: CL97, 48 h. An outline of the steps: as §2
The test system of series [12] is Epidermal growth factor receptor (Homo sapiens), P00533 [L858R,T790M]. Kind of series: Induction of EGFR L858R/T790M double mutant degradation in human NCI-H1975 cells assessed as reduction in EGFR expression at 0.2 to 0.6 uM incubated for 48 hrs by Western blot analysis. The format is cell-based. In short, it runs like this: as §1
Series [13] deals with Hepatocyte growth factor receptor (Homo sapiens) (UniProt P08581). Kind of series: Effect on c-Met degradation in human NCI-H1975 cells harboring EGFR L858R/T790M double assessed as reduction in c-Met expression at 0.2 to 0.6 uM incubated for 48 hrs by RT-PCR analysis. The format is cell-based. In short, it runs like this:
as §3

Series [14] shares this target. Kind of series: Induction of c-MET degradation in wild type human A549 cells assessed as reduction in c-Met expression at 0.2 to 0.6 uM incubated for 48 hrs by immunoblot analysis. The format is cell-based. An outline of the steps: as §1
Series [15] concerns NCI-H1975. Kind of series: Antitumor activity against human NCI-H1975 cells harbouring EGFR L858R/T790M double mutant xenografted in athymic Nude-Foxn1nu BALB/c mouse assessed as reduction in c-Met expression in tumor lysates administered once daily via oral gavage for 20 days measured on day 20 by Western blot analysis. As to conditions: Neoplasm, Lysate. The format is functional. In short, it runs like this: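 H1975 xenografts in nude mice gavaged daily for 20 days with vehicle, 50 or 150 mg/kg. At study end mice were killed by CO2, and tumor lysates from four representative tumors per group were immunoblotted for EGFR and c-Met. Band intensities quantified by densitometry.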

In series [16] the target is Epidermal growth factor receptor (Homo sapiens) (UniProt P00533). Kind of series: Induction of EGFR degradation in wild type human A549 cells assessed as reduction in EGFR expression 0.2 to 0.6 uM incubated for 48 hrs by Western blot analysis. The format is cell-based. An outline of the steps: as §1
Series [17] relates to Epidermal growth factor receptor (Homo sapiens), P00533 [UNDEFINED MUTATION]. Kind of series: Induction of EGFR E746-A750 deletion mutant degradation in human PC9 cells assessed as reduction in EGFR expression at 0.2 to 0.6 uM incubated for 48 hrs by Western blot analysis. The format is cell-based. In short, it runs like this: as §1
Series [18] shares this test system. Kind of series: Induction of EGFR E746-A750 deletion/T790M mutant degradation in human CL68 cells assessed as reduction in EGFR expression at 0.2 to 0.6 uM incubated for 48 hrs by Western blot analysis. The format is cell-based. An outline of the steps:
as §1

Active and inactive are the calls of the source. The rule behind the calls is not given here.

By IC50 is commonly meant the concentration that inhibits the measured activity by half.

For the compound `O=C(Nc1cccc(-c2nc(-c3ccc(NC(=O)c4cccnc4)cc3Cl)no2)c1)Nc1ccc(NC(=O)C2CC2)c(C(F)(F)F)c1`, the outcome (in series [1]; in the series with NCI-H1975 [8]; in series [9]; in the series with PC-9 [11]; in [12]; in series [14]) was Active. In addition, the result in series [16], in series [17] and in [18] was Active. Also, the Activity entry in series [2] is “Non-Toxic”; in the series with NCI-H1975 [15] it was “Dose-dependent effect”. Besides, in the series with NCI-H1975 [3], the inhibition in vivo at 50 mg/kg is 72%. Moreover, the outcome in series [4], in [7] and in series [13] was inactive. Moreover, the IC50 with PC-9 [5] was 600 nM; in [6], 500 nM; in the series with NCI-H1975 [10] it was 300 nM; in the series with CL97, 600 nM.

These data come from ChEMBL document CHEMBL4359903, “1,2,4-Oxadiazole derivatives targeting EGFR and c-Met degradation in TKI resistant NSCLC” (Eur J Med Chem, 2019).
